# Laboratory results reported in PubChem BioAssay.
# Active and inactive are the calls of the source.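 Rule for the calls, unless noted: active = viability at or under a set limit in both replicates, limit being median viability minus 3 SD (cut at about 48% in these data, passing the limit was not always enough); inconclusive = at or under the limit in just one replicate; inactive = at or above the limit in both replicates.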
# What was measured:
# [1] = HUVEC growth inhibition – cell-based, human, primary screen (AID 575;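 active = viability at or below 30% in both replicate assays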;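 note: 100% = median of untreated cell wells with 0.1% DMSO on each plate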); details: HUVEC proliferation, CellTiter-Glo luminescence, 72 h; at 10 µM; stronger effect = lower value
# Summary of the method: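 Test system: primary human umbilical vein endothelial cells; medium: endothelial basal medium with 2% FBS plus growth supplements; dosing: 10 µM compound only; times: 72 h treatment at 37 °C; signal: CTG luminescence; read-out: % viability relative to median vehicle-well signal on each plate; control set: vehicle and MePR control wells; plate: 384-well, collagen-coated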
# [2] = H69AR cell proliferation blockers – human, duplicate replicates, primary screen (AID 580); details: H69AR lung tumor cells viability, ATP luminescence, 72 h; at 10 µM; stronger effect = lower value;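 note: 100% = mean luminescence of untreated wells and 0% = no signal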
# [3] = MRP1 drug-resistance reversers in H69AR cells – cell-based, doxorubicin co-treatment, pilot screen (AID 601;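 active = viability loss from added drug above about 55%, and viability with drug at most 40%, in both replicates, limit read from the data, passing the limit was not always enough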); details: CellTiter-Glo, 72 h, at 10 µM; for differential viability (reversal): stronger effect = higher value
# [4] = yeast transport mutant growth inhibition pilot in 384-well plates, post-Golgi transport modulator project (AID 636; in the data active = inhibition above about 31%); details: absorbance 615 nm, about 18 h, stronger effect = higher value
# [5] = growth suppression of yeast trafficking mutant, preliminary HTS, modulators of trafficking downstream of Golgi apparatus project, 1536-format plate, OD 615 nm (AID 637; in the data active = inhibition above about 30%); details: yeast transport mutant growth, absorbance 615 nm, 18 h; stronger effect = higher value
# [6] = H69AR cells + 2 uM doxorubicin, measured here: viability with 2 uM doxorubicin, stronger effect = lower value
# [7] = H69AR cells, compound alone cytotoxicity
SMILES,viability [1],viability [2],differential viability (reversal) ([3]; H69AR cells + 2 uM doxorubicin),"viability [3, 6] [%]","viability [3, 7] [%]",inhibition [4],inhibition [5]
COc1cccc(NC(=O)C2CCN(c3ncccn3)CC2)c1,90% (inactive),94% (inactive),-2.54% (inactive),96.6,94,-6.4% (inactive),-12.5% (inactive)
CC(=O)Nc1cccc(-c2nnc(-c3ccccc3)o2)c1,88.8% (inactive),92.6% (inactive),6.77% (inactive),85.8,92.6,-5.58% (inactive),-1.9% (inactive)
CN1CCN(c2nc(-c3ccncc3)nc3ccccc23)CC1,78.3% (inactive),78.3% (inactive),49.5% (inactive),28.8,78.3,-5.47% (inactive),1.75% (inactive)
CCN(CC)CCCN1C(=O)C(=O)/C(=C(/O)c2ccc(C)cc2)C1c1ccccn1 (configuration not stated),98.7% (inactive),91.8% (inactive),-1.81% (inactive),93.6,91.8,6.4% (inactive),-4.44% (inactive)
N#CCSCC(=O)Nc1ccc(F)cc1,91.7% (inactive),93.1% (inactive),9.54% (inactive),83.6,93.1,-3.68% (inactive),0% (inactive)
Cc1nc2cc(NC(=O)N3CC4(C)CC3CC(C)(C)C4)ccc2n1C (configuration not stated),100% (inactive),89.7% (inactive),7.53% (inactive),82.2,89.7,-6.71% (inactive),-8.1% (inactive)
O=C(c1nc2n(n1)C(c1ccc(Cl)cc1)C=C(c1ccccc1)N2)N1CCOCC1 (configuration not stated),96.9% (inactive),91.9% (inactive),-6.89% (inactive),98.8,91.9,-1.18% (inactive),-1.9% (inactive)
C=Cn1c(N2CCOCC2)nc2c1c(=O)[nH]c(=O)n2C,98.8% (inactive),97.1% (inactive),8.31% (inactive),88.8,97.1,-4.8% (inactive),1.59% (inactive)
O=C1CC(C(=O)Nc2ccccc2)C2(CCCC2)O1 (configuration not stated),98.4% (inactive),93.9% (inactive),3.1% (inactive),90.8,93.9,-2.6% (inactive),-2.38% (inactive)
O=C(c1ccco1)N1CCN(C(=O)c2ccc(Cn3cc(Br)cn3)o2)CC1,91% (inactive),79.7% (inactive),-12.7% (inactive),92.4,79.7,-2.11% (inactive),2.86% (inactive)
CCc1nccn1S(=O)(=O)c1ccc2ccc(C)cc2c1,105% (inactive),91.3% (inactive),-2.18% (inactive),93.5,91.3,2.24% (inactive),-3.49% (inactive)
CSc1nc2ccc(S(=O)(=O)N3CCOCC3)cc2s1,101% (inactive),89.9% (inactive),-4.54% (inactive),94.4,89.9,-6.53% (inactive),2.06% (inactive)
COC(=O)CN1C(=O)C2(C(C#N)=C(N)Oc3c2c(C)nn3-c2ccccc2)c2ccccc21 (configuration not stated),69.8% (inactive),67.8% (inactive),-5.54% (inactive),73.3,67.8,-6.32% (inactive),-1.43% (inactive)
CCOC(=O)N1CCN(C(=O)Nc2ccc(Cl)cc2)CC1,97.7% (inactive),98.3% (inactive),14.8% (inactive),83.4,98.3,-3.55% (inactive),4.6% (inactive)
CCOc1ccccc1OCCn1nnc2ccccc21,101% (inactive),98.7% (inactive),18.4% (inactive),80.3,98.7,-5.73% (inactive),5.24% (inactive)
CCSc1ccccc1C(=O)NCc1ccc(S(N)(=O)=O)cc1,99.2% (inactive),93.7% (inactive),6.25% (inactive),87.5,93.7,-5.2% (inactive),-1.27% (inactive)
O=C(Nc1ccc2c(c1)OCO2)c1cccc(Cl)c1,71.4% (inactive),104% (inactive),13.2% (inactive),90.3,104,-3.87% (inactive),16.8% (inactive)
CC(C)NC(=O)NC(=O)COc1cccc2c1OC(C)(C)C2,97.1% (inactive),105% (inactive),16.9% (inactive),87.9,105,-3.38% (inactive),0.79% (inactive)
CCN1C(=O)/C(=C/N2CCc3ccccc32)SC1=S,98.3% (inactive),58.5% (inactive),-3.35% (inactive),61.9,58.5,-2.63% (inactive),0.95% (inactive)
CCS(=O)(=O)c1nc2ccccc2n1CC(=O)N1CCOCC1,95.4% (inactive),91% (inactive),3.73% (inactive),87.2,91,-5.32% (inactive),-1.27% (inactive)

SMILES,viability [1],viability [2],differential viability (reversal) ([3]; H69AR cells + 2 uM doxorubicin),"viability [3, 6] [%]","viability [3, 7] [%]",inhibition [4],inhibition [5]
COc1ccc(CCNS(=O)(=O)c2ccc(C(=O)NCc3ccco3)cc2)cc1OC,83.4% (inactive),80.9% (inactive),-4.64% (inactive),85.6,80.9,1.3% (inactive),10.9% (inactive)
CCC1(CC)C(=O)C(C)(C)C(=O)OC1c1cccs1 (configuration not stated),120% (inactive),90.7% (inactive),5.04% (inactive),85.7,90.7,-2.89% (inactive),2.86% (inactive)
CS(=O)(=O)N(CC(=O)N1CCCCCC1)c1ccccc1,95.2% (inactive),98.2% (inactive),8.29% (inactive),90,98.2,-5.79% (inactive),1.9% (inactive)
O=c1oc2ccccc2c(O)c1CN1CCCCC1,96.3% (inactive),99.9% (inactive),16.1% (inactive),83.8,99.9,-6% (inactive),2.22% (inactive)
CCOC(=O)c1cc2oc(C)cc2n1CC(=O)OC1CCCCC1,90.9% (inactive),87.3% (inactive),0.485% (inactive),86.8,87.3,-2.73% (inactive),5.24% (inactive)
Cc1cccc2cc(CN(Cc3nnnn3Cc3ccco3)C3CCCC3)c3nnnn3c12,86.8% (inactive),85.6% (inactive),,,,68.2% (active),4.44% (inactive)
Cc1ccccc1CN1CCN(C(=O)c2cccc(F)c2)CC1,94.7% (inactive),101% (inactive),4.51% (inactive),96.9,101,-1.87% (inactive),-0.16% (inactive)
CC1(C)CC(=O)C=C(NCCN2CCN(C(=O)Nc3ccccc3)CC2)C1,103% (inactive),96.4% (inactive),6.64% (inactive),89.8,96.4,-5.07% (inactive),3.97% (inactive)
O=S(=O)(c1ccccc1)N1CCN(C2CCCCCCC2)CC1,100% (inactive),87.5% (inactive),-6.82% (inactive),94.3,87.5,-1.45% (inactive),1.9% (inactive)
Cc1nn(-c2ccccc2)c(Cl)c1C1C(C#N)=C(N)OC2=C1C(=O)CC(C)(C)C2 (configuration not stated),49.1% (inactive),12.2% (active),-72.2% (inactive),84.4,12.2,-4.68% (inactive),-4.29% (inactive)
O=C(Nc1ccc2c(c1)C(=O)N(C1CCCCC1)C2=O)C1CCCO1 (configuration not stated),90.8% (inactive),90.9% (inactive),-1.69% (inactive),92.6,90.9,-3.33% (inactive),-0.63% (inactive)
Cc1cc(N2C(=O)C(O)=C(C(=O)c3ccc(C)o3)C2c2cccs2)no1 (configuration not stated),64.2% (inactive),79.9% (inactive),-4.59% (inactive),84.5,79.9,-2.13% (inactive),-6.03% (inactive)
CCOC(=O)Cc1nnc(NC(=O)c2ncn[nH]2)s1,95.4% (inactive),98.8% (inactive),-2.02% (inactive),101,98.8,-2.93% (inactive),-1.27% (inactive)
O=C(Nc1ccc(Cl)c(Cl)c1)Nc1cc(C(=O)N2CCOCC2)ccc1N1CCCCC1,105% (inactive),95.9% (inactive),4.12% (inactive),91.8,95.9,-4.08% (inactive),-2.22% (inactive)
Cc1ccc(NC(=O)C2CCCNC2=O)nc1 (configuration not stated),106% (inactive),97.8% (inactive),3.79% (inactive),94,97.8,-0.13% (inactive),-2.7% (inactive)
CN1CCN(S(=O)(=O)c2ccc(NC(=O)c3ccc(F)cc3)cc2)CC1,94.2% (inactive),96.8% (inactive),7.89% (inactive),88.9,96.8,-4% (inactive),-5.08% (inactive)
COc1ccc(CCNC(=O)C2CCCN(c3nn4c(=O)cc(C)nc4s3)C2)cc1OC (configuration not stated),78.6% (inactive),86.4% (inactive),-4.58% (inactive),91,86.4,-6.8% (inactive),3.65% (inactive)
Cc1ccc(S(=O)(=O)NCCc2ccncc2)cc1,95.4% (inactive),110% (inactive),10.4% (inactive),100,110,-2.47% (inactive),-0.16% (inactive)
CC(=O)c1ccc(NC(=O)CSc2nnc(-c3ccoc3C)n2Cc2ccccc2)cc1,80.3% (inactive),93.5% (inactive),3.91% (inactive),89.6,93.5,-2.27% (inactive),-8.57% (inactive)
O=C(CN1C(=O)COc2ccccc21)NCCCN1CCc2ccccc2C1,83.2% (inactive),94.8% (inactive),11.6% (inactive),83.2,94.8,-1.69% (inactive),9.05% (inactive)
